# Source: PubChem (Johns Hopkins Ion Channel Center)
# Only some compounds are listed: those with a hit (about 3.7% of all), similar ones and a draw of the others.
# hERG rescue: hERG rescue from dofetilide block, primary screen, cell-based, CHO-hERG, FluxOR thallium flux, dofetilide IC70. actives 0.51% (n = 310,000). AID 1511, 2009. Voltage-gated inwardly rectifying potassium channel KCNH2 (Homo sapiens), Q12809. activation (rescue from dofetilide block), less the hit threshold, % at 10 µM. dofetilide IC70 present;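 active means activation above the mean of controls blocked by dofetilide plus 5 SD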;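 further: thallium influx through hERG after potassium depolarization seen as dye fluorescence rise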
# KCNK9 inh: KCNK9 potassium channel inhibitors, primary screen, HEK293 cells, thallium flux; Potassium channel subfamily K member 9 (Homo sapiens), Q9NPC2; FluxOR thallium flux fluorescence; hits give low values; B-score at 10 µM; actives 1.2% (n = 310,000); AID 488922, 2010;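 active means ratio B-score over 3 SD below the library mean, with starting fluorescence within 5 SD of its mean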;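 further: negative B-score means less thallium flux so channel inhibition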
# KCNQ1 block: inhibitors of human KCNQ1 channel, primary screen, cell-based, thallium flux, high-throughput. actives 1.3% (n = 310,000). B-score at 10 µM. Potassium voltage-gated channel subfamily KQT member 1 (Homo sapiens), P51787. CHO-K1 KCNQ1, FluxOR thallium flux fluorescence; hits give high values;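 active means compounds whose thallium flux B-score, printed positive for inhibition, exceeds three library SD while starting fluorescence stays within three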;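 further: channel opened by potassium depolarization with thallium stimulus after 20 min compound exposure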
# KCNQ1 pot: potentiators or activators of KCNQ1 channel, primary screen, cell-based, thallium flux, high-throughput | Potassium voltage-gated channel subfamily KQT member 1 (Homo sapiens), P51787 | CHO-K1 KCNQ1, thallium flux FluxOR fluorescence; hits give high values | B-score at 10 µM | actives 0.35% (n = 310,000) | AID 2648, 2010;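 active means fluorescence ratio B-score, a plate-corrected score, at least three library SD, with initial intensity B-score within 5 SD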
#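 Assay system: CHO-K1 cells stably expressing KCNQ1; Medium: assay buffer with matched DMSO; Also added: K+/Tl+ depolarizing stimulus; Dosing: single dose; Timing: dye 90 min, compound 20 min, room temperature; Measured by: kinetic FluxOR thallium fluorescence, 10-s 1-Hz baseline, 110-s post-stimulus read; Read-out: peak-minus-minimum fluorescence over initial fluorescence, negative-control normalized, B-scored.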
# KCNK3 block: human KCNK3 channel inhibitors, primary screen, CHO cells, FluxOR thallium flux, B-score | Potassium channel subfamily K member 3 (Homo sapiens), O14649 | FluxOR fluorescence; hits give low values | B-score at 10 µM | actives 0.84% (n = 340,000) | AID 602410, 2012;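 active means B-score under library mean minus 4 SD, starting fluorescence ratio at most library mean plus 5 SD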;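 further: more negative B-score means stronger inhibition of thallium flux through KCNK3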
# Kir21 inh: inhibitors of mouse Kir2.1 inward-rectifier potassium channel | HEK293-Kir2.1, FluxOR thallium flux fluorescence; hits give low values | B-score at 10 µM | actives 0.85% (n = 310,000) | AID 1672, 2009;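 active means fluorescence ratio B-score at or below minus 3 SD of library scores, with starting-brightness B-score within 2 SD, cut at about -4.2 in these data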;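 further: channel flux triggered by added potassium and thallium sulfate stimulus; B-score of peak minus minimum fluorescence over baseline after thallium stimulus; more negative B-score means stronger Kir2.1 block with less thallium influx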
# Target sequence (P35561 whole entry, looked up): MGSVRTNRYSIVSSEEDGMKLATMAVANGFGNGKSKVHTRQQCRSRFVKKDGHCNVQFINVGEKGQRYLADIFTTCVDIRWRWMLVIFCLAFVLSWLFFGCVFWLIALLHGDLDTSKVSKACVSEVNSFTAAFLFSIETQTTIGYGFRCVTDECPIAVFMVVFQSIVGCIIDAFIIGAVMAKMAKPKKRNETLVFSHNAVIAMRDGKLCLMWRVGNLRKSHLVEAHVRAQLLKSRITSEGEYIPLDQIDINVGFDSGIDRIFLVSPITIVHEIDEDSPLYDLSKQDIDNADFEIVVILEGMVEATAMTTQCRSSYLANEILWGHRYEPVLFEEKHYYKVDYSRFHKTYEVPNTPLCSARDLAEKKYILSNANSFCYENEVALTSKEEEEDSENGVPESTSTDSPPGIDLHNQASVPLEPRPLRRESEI
# Active calls of the source: *; i = inactive; nt = no result shown.
SMILES,hERG rescue,KCNK9 inh,KCNQ1 block,KCNQ1 pot,KCNK3 block,Kir21 inh
O=[N+]([O-])c1cccc(S(=O)(=O)Nc2ccc(-c3ccc(N4CCOCC4)nn3)cc2)c1,-12,i,i,i,i,1.1
C#CCN1C=C(C(=O)OCC)C(C)N(Cc2ccccc2I)S1(=O)=O (stereo unspecified),nt,nt,nt,nt,i,nt
C[C@H](CO)N1C[C@H](C)[C@@H](CN(C)C(=O)Nc2ccc3c(c2)OCO3)Oc2c(NC(=O)Nc3ccc4c(c3)OCO4)cccc2C1=O,nt,nt,nt,nt,i,nt
CCN(CC)CCNC(=O)c1ccc(NC(=O)c2c(C)nn(-c3ccc(F)cc3)c2Cl)cc1,-8,i,i,i,i,0.17
Cc1ccc(S(=O)(=O)C(C#N)c2nc3ccccc3nc2N2CCN(C)CC2)cc1 (stereo unspecified),-7,i,i,i,i,0.52
Cc1cc(O)c2c(c1)C(=O)[C@@]13Oc4c5c(c(O)c6c(O)cc(C)cc46)C(=O)C[C@H](O)[C@H]5[C@@H]1[C@@H](O)CC(=O)C3=C2O,nt,nt,nt,nt,i,nt
COc1ccc(CCN2CC34C=CC(O3)C(C(=O)NCc3ccccc3Cl)C4C2=O)cc1OC (stereo unspecified),4.7*,i,i,i,i,-0.03
CCC(C)NC(=S)N1CCN(C(c2ccccc2)c2ccccc2)CC1 (stereo unspecified),-7,-7.7*,i,i,i,0.47
CCOc1cccc2cc(-c3cn4cc(C)ccc4n3)c(=O)oc12,10*,i,i,i,i,-1.2
Nc1cc(=O)[nH]c(SCc2nc3ccccc3n2Cc2ccccc2)n1,6.1*,i,i,i,i,0.16
O=c1c2ccc(Cl)cc2nc(-c2ccc([N+](=O)[O-])cc2)n1O,6.7*,i,i,35*,i,1
Cc1ccc(C(=O)NCC(=O)NC23CC4CC(CC(C4)C2)C3)cc1,-7,i,i,i,i,-0.08
Fc1ccccc1C1CC(c2ccco2)=Nc2ccccc2S1 (stereo unspecified),-12,-6.9*,i,i,i,-0.49
Cc1ccc(OCCNC(=O)c2ccccc2OCc2c(C)noc2C)cc1,nt,nt,nt,nt,i,nt
O=C(Nc1ccccc1C(=O)O)c1ccc2c(c1)C(=O)N(c1cccc([N+](=O)[O-])c1)C2=O,7.0*,i,i,i,i,0.52
COc1cc(NC(=O)COc2cc(O)c3c(c2)OC(C)(C)CC3=O)cc(OC)c1OC,-28,i,9*,i,i,0.02
COC(=O)c1ccc(CSc2nc3ccccc3c(=O)n2CC(C)C)o1,-11,-7.3*,i,i,i,-1.2
Cc1ccc(S(=O)(=O)c2c(C)nn(C(C)(C)C)c2OC(=O)C2CCCC2)cc1,-3,-8*,i,i,-8.8*,-0.69
CCOc1ccc(S(=O)(=O)N2CCC(C(=O)NCc3ccncc3)CC2)cc1,-5,i,i,i,i,0.6
O=S(=O)(Cc1ccccc1)Nc1ccc(S(=O)(=O)NCC2CCCO2)cc1 (stereo unspecified),-2,i,i,i,i,-0.97
Cc1ccc2c(c1)c1c3n2CCN(C(=O)CCl)C3CCC1 (stereo unspecified),-15,i,i,i,i,-8.8*
COc1ccc(CC(=O)Nc2nc3ccccc3[nH]2)cc1,-6,i,i,i,i,2.1
Cc1ccc([N+](=O)[O-])cc1NC(=O)c1ccc(C(C)(C)C)cc1,-9,i,9*,i,i,0.66
COc1ccccc1C(=O)NNC(=O)C(=O)NC1CCCCC1,21*,i,i,20*,i,0.59
COc1ccccc1NC(=O)Cn1cc(C(=O)c2ccco2)c2ccccc21,-13,i,i,i,i,0.1
SMILES,hERG rescue,KCNK9 inh,KCNQ1 block,KCNQ1 pot,KCNK3 block,Kir21 inh
Cc1ccc(-c2csc(=S)[nH]2)cc1,97*,i,i,94*,i,-0.6
CCc1nnc(NC(=O)c2oc3ccccc3c2COC(C)C)s1,nt,nt,nt,nt,i,nt
Cc1ccc(-n2c(C)nc3c(cnn3-c3ccc(F)cc3)c2=O)cc1C,-3,i,i,i,i,-0.1
CC(C)(C)c1ccc(OCCCNCc2ccccc2)cc1,-24,i,i,i,i,-3.8
CC(=O)NN1C(=O)/C(=C\c2ccc(O)cc2)SC1=S,-5,i,i,i,i,-1.8
COc1ccccc1CNCC(=O)Nc1ccccc1-n1cccc1,-12,i,i,i,i,-4.5*
Cc1cccc(NC(=O)c2cnn3ccccc23)c1C,-9,i,i,i,i,-1.1
CC(=O)c1c(CSc2ccccc2)oc2ccc(O)c(CN(C)C)c12,-9,i,i,i,i,-6.5*
O=C1C2C3C=CC(C3)C2C(=O)N1/N=C/c1ccc(-c2ccccc2[N+](=O)[O-])o1 (stereo unspecified),-4,i,i,i,i,0.01
O=c1[nH]sc2ccccc12,-8,i,i,13*,i,-3.1
COc1ccc2ccccc2c1C1CC(=O)N2CN(Cc3ccco3)CSC2=C1C#N (stereo unspecified),-6,i,7*,i,i,0.08
CCSc1nnc(-c2ccc(C)cc2)c2ccccc12,-12,-7*,i,i,i,1.3
Clc1ccc(C2=C3CCCCn4c(-c5ccccc5)c[n+](c43)C2)cc1,-23,i,7*,i,i,0.54
COc1cccc(-c2ccc(NC(=O)C3CCCN(Cc4ccc(CO)o4)C3)cc2)c1 (stereo unspecified),-14,i,i,i,i,0.31
COc1cccc2sc(Nc3nnc(-c4ccc(F)cc4)o3)nc12,46*,i,i,94*,i,1.2
CC1(C)CC(=O)C(C(C2=C(O)CC(C)(C)CC2=O)c2ccc(Br)s2)C(=O)C1 (stereo unspecified),-17,i,i,i,i,-7.4*
COc1cccc(-c2nn(-c3ccccc3)cc2CN(C)Cc2ccno2)c1,-8,i,i,i,i,-0.53
COc1ccc(C(c2c(NC(=O)c3ccco3)sc(C)c2C)N2CCOCC2)cc1OC (stereo unspecified),nt,nt,nt,nt,-9.7*,nt
CCC1CCCCN1c1nc(-c2ccncc2)nc2ccccc12 (stereo unspecified),-15,-6.8*,i,i,i,-2.3
CCc1c(Cl)nc(N)nc1Nc1ccccc1Cl,nt,nt,nt,nt,i,nt
COC(=O)CCNC(=O)c1nn(Cc2ccccc2)c(=O)c2ccccc12,-3,i,i,i,i,0.12
